Results reported in ChEMBL document CHEMBL1125695, “Potential anti-AIDS drugs. Lipophilic, adenosine deaminase-activated prodrugs” (J Med Chem, 1991).
One block for each molecule: values may come before it.

Key:
[1] = Partition coefficient (logP); type: physicochemical; settings: octanol/water
Method in brief: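 Microscale shake-flask method: compound from DMSO stock into 1.0 mL octanol-saturated 0.01 M potassium phosphate pH 7.0, then mixed with 1.0 mL buffer-saturated n-octanol at 24–26 °C. Stood 15 min, phases centrifuged, each analysed by HPLC. P is the octanol/buffer peak-area ratio; mean ± SD of three independent determinations.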

[2] = Anti-HIV activity (% protection) in ATH-8 cells at 5 uM in absence of 2''-deoxycoformycin at 5 uM; type: functional, Homo sapiens
Method in brief: (§1)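 CD4+ ATH8 cells (200 000) exposed 1 h to cell-free HIV-1/IIIB, 43 TCID50 (1087 for one analogue), resuspended in 2 mL IL-2 medium with 15% fetal calf serum, cultured at 37 °C in 5% CO2 with or without compound; dCF alone 5 μM. Day 8 viable cells counted by dye exclusion. % protection and % toxicity computed versus infected-untreated and uninfected-untreated cells; ≤0 given as 0%. Minimum two separate experiments; representative test reported.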

[3] = Kinetic parameter Vmax at pH 7.4 and 37 degree Centigrade; type: ADME
Method in brief: (§2)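 Calf intestinal mucosa adenosine deaminase with dideoxynucleoside substrates in 0.01 M Tris pH 7.4 at 37 °C. Aliquots quenched with cold 2 μM 2'-deoxycoformycin, ultrafiltered, and substrate loss followed by reversed-phase HPLC (CH3CN in pH 7.0 phosphate). Relative rates taken at 50 μM substrate with 0.7 unit/mL enzyme, referenced to ddA = 100.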

[4] = Anti-HIV activity (% protection) in ATH-8 cells at 5 uM in absence of 2'-deoxycoformycin at 20 uM; type: functional, Homo sapiens; method in brief: as §1
[5] = Anti-HIV activity (% protection) in ATH-8 cells at 5 uM in absence of 2'-deoxycoformycin at 100 uM; type: functional, Homo sapiens; method in brief: as §1
[6] = Anti-HIV activity (% toxicity) in ATH-8 cells at 5 uM in absence of 2'-deoxycoformycin at 50 uM; type: cell-based; settings: human, ath-8, 5 µM; method in brief: as §1
[7] = Anti-HIV activity (% protection) in ATH-8 cells at 5 uM in absence of 2'-deoxycoformycin at 0 uM; type: functional, Homo sapiens; method in brief: as §1
[8] = Anti-HIV activity (% protection) in ATH-8 cells at 5 uM in absence of 2'-deoxycoformycin at 10 uM; type: functional, Homo sapiens; method in brief: as §1
[9] = Anti-HIV activity (% toxicity) in ATH-8 cells at 5 uM in absence of 2'-deoxycoformycin at 10 uM; type: cell-based; settings: human, ath-8, 5 µM; method in brief: as §1
[10] = Anti-HIV activity (% protection) in ATH-8 cells at 5 uM in presence of 2'-deoxycoformycin at 50 uM; type: functional, Homo sapiens; method in brief: as §1
[11] = Anti-HIV activity (% toxicity) in ATH-8 cells at 5 uM in presence of 2'-deoxycoformycin at 100 uM; type: cell-based; settings: human, ath-8, 5 µM; method in brief: as §1
[12] = Anti-HIV activity (% toxicity) in ATH-8 cells at 5 uM in absence of 2'-deoxycoformycin at 5 uM; type: cell-based; settings: human, ath-8, 5 µM; method in brief: as §1
[13] = Anti-HIV activity (% protection) in ATH-8 cells at 5 uM in presence of 2'-deoxycoformycin at 10 uM; type: functional, Homo sapiens; method in brief: as §1
[14] = Anti-HIV activity (% toxicity) in ATH-8 cells at 5 uM in absence of 2'-deoxycoformycin at 100 uM; type: cell-based; settings: human, ath-8, 5 µM; method in brief: as §1
[15] = Anti-HIV activity (% toxicity) in ATH-8 cells at 5 uM in presence of 2'-deoxycoformycin at 50 uM; type: cell-based; settings: human, ath-8, 5 µM; method in brief: as §1
[16] = Anti-HIV activity (% protection) in ATH-8 cells at 5 uM in presence of 2'-deoxycoformycin at 100 uM; type: functional, Homo sapiens; method in brief: as §1
[17] = Anti-HIV activity (% protection) in ATH-8 cells at 5 uM in absence of 2'-deoxycoformycin at 50 uM; type: functional, Homo sapiens; method in brief: as §1
[18] = Anti-HIV activity (% toxicity) in ATH-8 cells at 5 uM in presence of 2'-deoxycoformycin at 10 uM; type: cell-based; settings: human, ath-8, 5 µM; method in brief: as §1
[19] = Anti-HIV activity (% toxicity) in ATH-8 cells at 5 uM in absence of 2'-deoxycoformycin at 20 uM; type: cell-based; settings: human, ath-8, 5 µM; method in brief: as §1
[20] = Anti-HIV activity (% toxicity) in ATH-8 cells at 5 uM in absence of 2'-deoxycoformycin at 0 uM; type: cell-based; settings: human, ath-8, 5 µM; method in brief: as §1
[21] = Anti-HIV activity (% toxicity) in ATH-8 cells at 5 uM in presence of 2'-deoxycoformycin at 0 uM; type: cell-based; settings: human, ath-8, 5 µM; method in brief: as §1
[22] = Anti-HIV activity (% protection) in ATH-8 cells at 5 uM in presence of 2'-deoxycoformycin at 20 uM; type: functional, Homo sapiens; method in brief: as §1
[23] = Anti-HIV activity (% toxicity) in ATH-8 cells at 5 uM in presence of 2'-deoxycoformycin at 20 uM; type: cell-based; settings: human, ath-8, 5 µM; method in brief: as §1
[24] = Anti-HIV activity (% toxicity) in ATH-8 cells at 5 uM in presence of 2'-deoxycoformycin at 5 uM; type: cell-based; settings: human, ath-8, 5 µM; method in brief: as §1
[25] = Kinetic parameter relative rate measured at 50 uM at pH 7.4 and 37 degree Centigrade; type: ADME; settings: pH 7.4, 50 µM; method in brief: as §2
[26] = Anti-HIV activity (% protection) in ATH-8 cells at 5 uM in presence of 2'-deoxycoformycin at 5 uM; type: functional, Homo sapiens; method in brief: as §1
[27] = Anti-HIV activity (% protection) in ATH-8 cells at 5 uM in presence of 2'-deoxycoformycin at 0 uM; type: functional, Homo sapiens; method in brief: as §1
[28] = Anti-HIV activity (%protection) in ATH-8 cells at 5 uM in absence of 2''-deoxycoformycin at 0 uM; type: functional, Homo sapiens; method in brief: as §1
[29] = (§3) Anti-HIV activity (%toxicity) in ATH-8 cells at 5 uM; type: cell-based; settings: human, ath-8, 5 µM; method in brief: as §1
[30] = Anti-HIV activity (%protection) in ATH-8 cells at 5 uM in absence of 2''-deoxycoformycin at 100 uM; type: functional, Homo sapiens; method in brief: as §1
[31] = (§4) Anti-HIV activity (% toxicity) in ATH-8 cells at 5 uM; type: cell-based; settings: human, ath-8, 5 µM; method in brief: as §1
[32] = as §3; type: cell-based; settings: human, ath-8, 5 µM; method in brief: as §1; remark: listed apart in the source
[33] = as §4; type: cell-based; settings: human, ath-8, 5 µM; method in brief: as §1; remark: listed apart in the source
[34] = Anti-HIV activity (%protection) in ATH-8 cells at 5 uM in absence of 2''-deoxycoformycin at 50 uM; type: functional, Homo sapiens; method in brief: as §1
[35] = as §3; type: cell-based; settings: human, ath-8, 5 µM; method in brief: as §1; remark: listed apart in the source
[36] = Anti-HIV activity (%protection) in ATH-8 cells at 5 uM in absence of 2'-deoxycoformycin at 5 uM; type: functional, Homo sapiens; method in brief: as §1
[37] = Anti-HIV activity (%protection) in ATH-8 cells at 5 uM in absence of 2''-deoxycoformycin at 20 uM; type: functional, Homo sapiens; method in brief: as §1
[38] = (§5) Anti-HIV activity in ATH-8 cells at 5 uM in absence of 2''-deoxycoformycin at 20 uM; type: functional, Homo sapiens; method in brief: as §1
[39] = as §5; type: cell-based; settings: human, ath-8, 5 µM; method in brief: as §1

- logP [1]: 0.12
Structure (SMILES): Cc1nc(N)c2ncn([C@@H]3O[C@H](CO)C[C@@H]3F)c2n1

- logP [1]: 0.05
Structure (SMILES): Cc1cn([C@H]2C[C@H](N=[N+]=[N-])[C@@H](CO)O2)c(=O)[nH]c1=O [ZIDOVUDINE]

- Vmax [3]: 0.00055 µmol/min/unit
- Relative rate [25]: 0.04
- logP [1]: 0.27
Structure (SMILES): CNc1ncnc2c1ncn2C1OC(CO)CC1F (configuration not stated)
- Protection [2]: 13%
- Protection [4]: 32%
- Protection [5]: 27%
- Toxicity [6]: 6%
- Protection [7]: 0%
- Protection [8]: 24%
- Toxicity [9]: 0%
- Protection [10]: 0%
- Toxicity [11]: 70%
- Toxicity [12]: 0%
- Protection [13]: 2%
- Toxicity [14]: 44%
- Toxicity [15]: 46%
- Protection [16]: 0%
- Protection [17]: 37%
- Toxicity [18]: 7%
- Toxicity [19]: 0%
- Toxicity [20]: 0%
- Toxicity [21]: 11%
- Protection [22]: 0%
- Toxicity [23]: 0%
- Toxicity [24]: 3%
- Protection [26]: 1%
- Protection [27]: 0%

- logP [1]: 0.73
Structure (SMILES): O=C(Nc1ncnc2c1ncn2C1OC(CO)CC1F)c1ccccc1 (configuration not stated)
- Protection [28]: 0%
- Toxicity [29]: 0%
- Protection [30]: 21%
- Toxicity [31]: 2%
- Toxicity [32]: 0%
- Toxicity [33]: 8%
- Protection [34]: 29%
- Toxicity [35]: 0%
- Protection [36]: 8%
- Protection [37]: 30%

- Vmax [3]: 0.23 µmol/min/unit
- Relative rate [25]: 6
Structure (SMILES): Nc1ncnc2c1ncn2[C@@H]1O[C@H](CO)C[C@@H]1F [LODENOSINE]
- Protection [4]: 70%
- Toxicity [6]: 0%
- Protection [7]: 0%
- Protection [10]: 48%
- Toxicity [15]: 54%
- Protection [17]: 84%
- Toxicity [19]: 0%
- Toxicity [20]: 0%
- Toxicity [21]: 11%
- Protection [22]: 68%
- Toxicity [23]: 17%
- Protection [27]: 0%

- logP [1]: -0.4
Structure (SMILES): OCC1CC(F)C(n2cnc3cncnc32)O1 (configuration not stated)

- logP [1]: -1.38
Structure (SMILES): Nc1c2ncn(C3OC(CO)CC3F)c2nc[n+]1[O-] (configuration not stated)

- logP [1]: -1.21
Structure (SMILES): OCC1CC(F)C(n2cnc3c(O)ncnc32)O1 (configuration not stated)

- Vmax [3]: 1.32 µmol/min/unit
- Relative rate [25]: 100
- logP [1]: -0.29
Structure (SMILES): Nc1ncnc2c1ncn2[C@H]1CC[C@@H](CO)O1
- Protection [8]: 100%
- Toxicity [9]: 0%
- Protection [13]: 86%
- Toxicity [18]: 22%

- logP [1]: 0.64
Structure (SMILES): CNc1nc(C)nc2c1ncn2[C@@H]1O[C@H](CO)C[C@@H]1F

- Vmax [3]: 0.026 µmol/min/unit
- Relative rate [25]: 0.06
- logP [1]: 0.32
Structure (SMILES): OCC1CC(F)C(n2cnc3c(Cl)ncnc32)O1 (configuration not stated)
- Protection [4]: 57%
- Protection [5]: 35%
- Toxicity [6]: 46%
- Protection [7]: 0%
- Protection [8]: 48%
- Toxicity [9]: 5%
- Protection [10]: 14%
- Toxicity [11]: 72%
- Protection [13]: 15%
- Toxicity [14]: 52%
- Toxicity [15]: 56%
- Protection [16]: 17%
- Protection [17]: 53%
- Toxicity [18]: 49%
- Toxicity [19]: 26%
- Toxicity [20]: 0%
- Toxicity [21]: 14%
- Protection [22]: 11%
- Toxicity [23]: 58%
- Protection [27]: 3%

Structure (SMILES): O=c1[nH]cnc2c1ncn2[C@H]1CC[C@@H](CO)O1 [DIDANOSINE]
- Protection [38]: 100%
- Toxicity [39]: 0%

- logP [1]: -1.33
Structure (SMILES): Nc1ccn([C@H]2CC[C@@H](CO)O2)c(=O)n1 [ZALCITABINE]

- logP [1]: 0.1
Structure (SMILES): Cc1nc2c(N)ncnc2n1C1OC(CO)CC1F (configuration not stated)
